One test concerns the target T1, mouse TRPC6 (Mus musculus, UniProt Q61143).
T1 sequence (Q61143 1-930): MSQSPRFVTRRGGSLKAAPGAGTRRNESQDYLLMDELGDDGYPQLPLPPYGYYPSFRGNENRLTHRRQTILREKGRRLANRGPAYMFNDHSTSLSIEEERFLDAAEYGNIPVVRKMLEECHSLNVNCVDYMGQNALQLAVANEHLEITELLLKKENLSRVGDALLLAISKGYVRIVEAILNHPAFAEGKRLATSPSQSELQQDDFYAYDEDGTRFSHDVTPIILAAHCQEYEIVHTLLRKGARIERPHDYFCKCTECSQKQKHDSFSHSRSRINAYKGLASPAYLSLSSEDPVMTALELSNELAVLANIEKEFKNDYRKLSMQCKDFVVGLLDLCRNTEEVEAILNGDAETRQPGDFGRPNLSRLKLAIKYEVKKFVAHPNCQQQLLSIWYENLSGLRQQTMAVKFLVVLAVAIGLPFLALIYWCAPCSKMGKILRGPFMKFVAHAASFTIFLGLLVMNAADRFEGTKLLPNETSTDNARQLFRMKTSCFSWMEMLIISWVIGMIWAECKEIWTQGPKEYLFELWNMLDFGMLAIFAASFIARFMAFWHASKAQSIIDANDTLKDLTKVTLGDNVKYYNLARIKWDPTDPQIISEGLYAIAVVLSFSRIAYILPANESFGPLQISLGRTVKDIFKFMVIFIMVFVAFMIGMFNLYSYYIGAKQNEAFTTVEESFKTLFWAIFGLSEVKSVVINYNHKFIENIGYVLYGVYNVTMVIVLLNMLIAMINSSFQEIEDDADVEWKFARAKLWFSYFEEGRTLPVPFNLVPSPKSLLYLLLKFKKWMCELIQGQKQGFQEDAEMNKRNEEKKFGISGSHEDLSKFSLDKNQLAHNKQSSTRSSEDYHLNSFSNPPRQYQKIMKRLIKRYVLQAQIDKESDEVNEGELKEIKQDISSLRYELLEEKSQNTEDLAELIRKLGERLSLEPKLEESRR
The test can be described thus: Fluorescence Ca2+ assay, inhibition of HDM-activated TRPC6 in HEK293 cells. Type of test: cell-based. The settings on record: HEK293 cells with stable expression of mouse TRPC6. The method, boiled down: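 HEK293 cells co-expressing mouse TRPC6 and the Gq/11-PLC-coupled M5 muscarinic receptor were loaded with Fluo-4. Cells were preincubated with test compound at various concentrations for 5 min, then HDM (10 μM) was added, and fluorescence was read in a microplate reader. Traces were expressed as ΔF over F0. IC50 came from a Hill fit of one experiment (N = 3).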

Another test deals with MKN-45 cells. The test can be described thus: MTT cell viability assay, MKN-45. Format: cell-based, human. Conditions: read-out: IC50 cell proliferation, MKN-45; 72 h, MTT. The gist of the method:
(§1)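 Cells were seeded at 2000 per well, incubated overnight and exposed to test compound for 72 h. MTT was added for 4 h, formazan was dissolved in DMSO and absorbance was read at 570 nm. Viability was normalized to untreated wells, giving mean ± SEM of three trials. IC50 was calculated from relative survival.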
In general terms: Formazan colour is commonly taken as a measure of viable cells.

The subject of a further test is AGS cells. As to the kind of experiment: MTT cell viability assay, AGS. Format: cell-based, human. Conditions: read-out: IC50 cell proliferation, AGS; 72 h, MTT. The method, boiled down: as §1
The target of a further test is T2, TRPC6 (Mus musculus, UniProt Q61143).
T2 sequence (Q61143 1-930): T1 sequence (Q61143 1-930)
Conditions: read-out: IC50 TRPC6; nonselective TRPC6 antagonist; cited from earlier work.

Entries after “also recorded” stand apart in the source; their conditions may differ.

For `COc1cccc2sc(N(CCN(C)C)C(=O)c3ccc4ccccc4c3)nc12` [Compound 1r, N-(2-(dimethylamino)ethyl)-N-(4-methoxybenzo[d]thiazol-2-yl)-2-naphthamide], the “TRPC6 antagonistic potency (in words)” value on mouse TRPC6 is on record as “No in vitro potency; also recorded: no antagonistic potency”.
As for `COc1ccc(CCCOC(Cn2ccnc2)c2ccc(OC)cc2)cc1` (stereo not shown) [SKF-96365, 1H-Imidazole, 1-[2-(4-methoxyphenyl)-2-[3-(4-methoxyphenyl)propoxy]ethyl], reference compound], the IC50 in the test on MKN-45 cells was 15.3 µM; with AGS cells it was 37 µM; at TRPC6 it was 4.9 µM.
